Consider 41 compounds from ChEMBL document CHEMBL1134597, “Identification of alkylidene hydrazides as glucagon receptor antagonists” (J Med Chem, 2001).

Some results are limits rather than exact numbers.

T1 sequence (P47871 whole entry): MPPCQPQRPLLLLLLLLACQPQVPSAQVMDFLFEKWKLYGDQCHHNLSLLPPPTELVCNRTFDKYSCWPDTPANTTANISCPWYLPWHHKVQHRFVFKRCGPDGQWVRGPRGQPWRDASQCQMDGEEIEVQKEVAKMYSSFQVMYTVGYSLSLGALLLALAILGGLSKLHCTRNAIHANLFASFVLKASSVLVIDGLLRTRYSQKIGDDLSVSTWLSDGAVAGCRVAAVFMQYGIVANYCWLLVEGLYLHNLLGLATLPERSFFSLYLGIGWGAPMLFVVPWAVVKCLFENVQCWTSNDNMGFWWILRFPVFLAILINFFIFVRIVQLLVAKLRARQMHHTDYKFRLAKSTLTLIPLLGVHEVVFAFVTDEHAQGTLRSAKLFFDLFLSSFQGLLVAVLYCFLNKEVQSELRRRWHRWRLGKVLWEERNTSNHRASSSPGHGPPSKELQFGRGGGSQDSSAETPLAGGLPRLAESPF
Glucagon receptor (Rattus norvegicus, UniProt P30082), sequence (P30082 whole entry): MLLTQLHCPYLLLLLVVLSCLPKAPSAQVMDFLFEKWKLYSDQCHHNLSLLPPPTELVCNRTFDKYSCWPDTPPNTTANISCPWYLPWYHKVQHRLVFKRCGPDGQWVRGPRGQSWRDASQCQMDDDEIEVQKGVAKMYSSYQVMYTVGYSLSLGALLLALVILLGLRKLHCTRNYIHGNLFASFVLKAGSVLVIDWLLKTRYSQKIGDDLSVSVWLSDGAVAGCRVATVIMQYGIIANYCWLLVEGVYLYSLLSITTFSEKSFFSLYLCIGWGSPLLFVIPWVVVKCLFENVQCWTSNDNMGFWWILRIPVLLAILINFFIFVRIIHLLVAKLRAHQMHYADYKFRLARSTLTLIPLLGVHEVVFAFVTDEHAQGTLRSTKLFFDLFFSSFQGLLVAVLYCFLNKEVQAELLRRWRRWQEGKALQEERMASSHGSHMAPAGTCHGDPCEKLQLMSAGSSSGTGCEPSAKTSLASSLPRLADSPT

Test system in the first assay: not listed separately
The experiment in a line: pA2 value for the compound was calculated. The essentials: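 BHK cells expressing cloned human glucagon receptor (10^6/mL) in HEPES pH 7.4 buffer with 0.1 mM IBMX and 0.2% BSA. Cells pretreated 10 min at 37 °C with several antagonist concentrations, then challenged with increasing glucagon for 20 min. cAMP measured by RIA; pA2 obtained by Schild analysis of rightward-shifted glucagon concentration-response curves.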
With `O=C(N/N=C/c1ccc(O)c2ccccc12)c1ccc(O)c(Cl)c1`, the pA2 (usually a measure of antagonist potency on a negative log scale) is reported as 6.99.

The next assay concerns the target T1, Glucagon receptor (Homo sapiens, UniProt P47871). In words: Binding affinity towards human Glucagon Receptor by the displacement of [125I]-glucagon. The essentials:
(§1)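 Competition binding of [125I]glucagon (~25 000 cpm) to plasma membranes (~0.5 μg) from BHK cells transfected with cloned human glucagon receptor; 25 mM HEPES pH 7.4, 0.1% BSA; run in duplicate, 1 h at 37 °C. Bound and free separated by vacuum filtration on GF/C filters, then scintillation counting; IC50 determined.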
A general note: Displacement assays read how much labelled ligand stays bound in the presence of the test substance.
For `O=C(N/N=C/c1ccc(O)c2ccccc12)c1ccc(O)c(Cl)c1`, the IC50 – broadly, the concentration needed to halve the response being measured – is 0.2 µM.

The target of a further assay is T1, Glucagon receptor. In words: Binding affinity for human Glucagon Receptor. The essentials: as §1
`COc1ccc(/C=N/NC(=O)c2ccc(O)cc2)c2ccccc12`: the IC50 was 4.9 µM.

For `COc1cc(C(=O)N/N=C/c2[nH]cnc2C)ccc1O`, the concentration for half-maximal inhibition (IC50) is > 100 µM.

Consider `O=C(N/N=C/c1ccc(O)c2ccccc12)c1ccc(O)c(CN2CCOCC2)c1`, for which the IC50 was > 100 µM.

`COc1cc(C(=O)N/N=C/c2c[nH]c3ccccc23)ccc1O`: the IC50 was found to be 23 µM. That is a double-digit micromolar value.

Take `COc1cc(C(=O)N/N=C(\C)c2cccc3ccccc23)ccc1O`: the half-inhibitory concentration (IC50) was > 100 µM.

The compound `O=C(N/N=C/c1ccc(O)c2ccccc12)c1ccc(O)c(O)c1` registered an IC50 of 3.4 µM.

On to `COc1cc(C(=O)N/N=C/c2cnc(O)nc2O)ccc1O`, for which the IC50 is > 100 µM.

As to `Nc1ccc(C(=O)N/N=C/c2ccc(O)c3ccccc23)cc1`, the half-inhibitory concentration (IC50) was > 100 µM.

`COc1cc(C(=O)N/N=C/c2ccnc3ccccc23)ccc1O` gave an IC50 of 10 µM.

`Nc1cc(C(=O)N/N=C/c2ccc(O)c3ccccc23)ccc1O` returned an IC50 of 2 µM.

Regarding `COc1cc(C(=O)N/N=C/c2ccc(O)c3ccccc23)cc(Cl)c1O`, the IC50 was 60 µM. This IC50 lies about 30-fold higher than the previous one.

The compound `COc1cc(C(=O)N/N=C/c2cccc(Oc3cccc(C(F)(F)F)c3)c2)ccc1O` showed an IC50 of 4.9 µM.

For the compound `COc1cc(C(=O)N/N=C/c2ccc(N(C)C)c3ccccc23)ccc1O`, the IC50 is 8.1 µM.

As for `COc1cc(C(=O)N/N=C/c2ccc(C(C)(C)C)cc2)ccc1O`, the half-inhibitory concentration (IC50) was 29 µM.

In the case of `O=C(N/N=C/c1ccc(O)c2ccccc12)c1ccc2[nH]ccc2c1`, the IC50 is > 100 µM.

`O=C(O)c1ccc(C(=O)N/N=C/c2ccc(O)c3ccccc23)cc1`: the IC50 was > 100 µM.

Regarding `O=C(N/N=C/c1ccc(O)c2ccccc12)c1ccc(O)cc1O`, the concentration for half-maximal inhibition (IC50) came out at 28 µM. This lies in the double-digit micromolar range.

In the case of `COc1ccc(/C=N/NC(=O)c2ccc(O)c(OC)c2)cc1`, the IC50 is > 100 µM.

In turn, `COc1cc(C(=O)N/N=C/c2ccc(OC(F)(F)F)cc2)ccc1O` registered a half-maximal inhibitory concentration (IC50) of 43 µM.

Compound `COc1cc(C(=O)N/N=C/c2ccc(-c3ccccc3)cc2)ccc1O` returned an IC50 of 26 µM. This IC50 is about 1.7-fold lower than that of the compound before.

`COc1cc(C(=O)N/N=C/c2ccc(OC)c3ccccc23)ccc1O` yielded a half-maximal inhibitory concentration (IC50) of 2.9 µM.

In turn, `O=C(N/N=C/c1cccc2ccccc12)c1ccc(O)cc1` displayed a half-maximal inhibitory concentration (IC50) of 1.8 µM. Compared with the last compound, the IC50 is about 1.6-fold lower.

As to `COc1cc(C(=O)N/N=C/c2ccc(-c3ccc(C)c(Cl)c3)o2)ccc1O`, the concentration for half-maximal inhibition (IC50) was determined as 12 µM.

`CCn1c2ccccc2c2cc(/C=N/NC(=O)c3ccc(O)c(OC)c3)ccc21` had an IC50 of 6.3 µM.

Regarding `O=C(N/N=C/c1ccc(O)c2ccccc12)c1ccc2nccnc2c1`, the IC50 is > 100 µM.

The compound `COc1cc(C(=O)N/N=C/c2ccc(O)c3ccccc23)ccc1O` displayed an IC50 of 0.72 µM. In other words, the sub-micromolar range.

Consider `COc1cc(C(=O)N/N=C/c2ccc(/C=C/c3ccccc3)cc2)ccc1O`, for which the half-inhibitory concentration (IC50) is > 100 µM.

`O=C(N/N=C/c1ccc(O)c2ccccc12)c1cc(Cl)c(O)c(Cl)c1`: the IC50 amounted to 34 µM. In other words, the double-digit micromolar range.

As for `O=C(N/N=C/c1ccc(O)c2ccccc12)c1ccc(O)nc1`, the IC50 was > 100 µM.

In the case of `O=C(N/N=C/c1ccc(O)c2ccccc12)c1cc2cc(O)ccc2[nH]1`, the IC50 was > 100 µM.

As for `O=C(N/N=C/c1ccc(O)c2ccccc12)c1ccc(O)c(Br)c1`, the concentration for half-maximal inhibition (IC50) amounted to 0.83 µM.

With `COc1cccc(C(=O)N/N=C/c2ccc(OC)c3ccccc23)c1`, the IC50 was > 100 µM.

The compound `O=C(N/N=C/c1ccc(O)c2ccccc12)c1ccc(O)c(F)c1` came in with an IC50 of 0.39 µM.

As for `COc1cc(C(=O)N/N=C/c2cccc3ccccc23)ccc1O`, the IC50 came out at 4.8 µM.

As to `O=C(NNCc1cccc2ccccc12)c1ccc(O)cc1`, the 50% inhibitory concentration (IC50) is > 100 µM.

On to `COc1cc(/C=N/NC(=O)c2cccc3ccccc23)ccc1O`, for which the half-maximal inhibitory concentration (IC50) was > 100 µM.

As to `COc1cc(C(=O)N/N=C/c2ccc(C(C)C)cc2)ccc1O`, the IC50 worked out at 43 µM. This counts as double-digit micromolar.

Consider `O=C(N/N=C/c1ccc(O)c2ccccc12)c1ccc(O)cc1`, for which the IC50 came out at 1.2 µM.

Regarding `COc1cc(C(=O)N/N=C/c2ccc(O)cc2)ccc1O`, the IC50 is > 100 µM.

Consider `COc1ccc(/C=N/NC(=O)c2ccc(O)c(OC)c2)cc1O`, for which the 50% inhibitory concentration (IC50) is > 100 µM.

The next assay deals with Glucagon receptor (Rattus norvegicus, UniProt P30082). The experiment in a line: Binding affinity towards rat Glucagon Receptor. Put shortly:
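Plasma membranes prepared from livers of male Wistar rats (2 μg protein) incubated with ~50 000 CPM 125I-glucagon in 50 mM HEPES, 5 mM EGTA, 5 mM MgCl2, 0.005% tween-20, pH 7.4. Samples diluted in DMSO. Nonspecific binding defined with excess unlabeled glucagon; 2 h at 30 °C; vacuum filtration, gamma counting; curve fitting gave IC50.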
With `O=C(N/N=C/c1ccc(O)c2ccccc12)c1ccc(O)c(Cl)c1`, the IC50 is 0.027 µM.
